Only some compounds are listed: those with a hit (about 4.3% of all), similar ones and a draw of the others.
FLuc inh counter – firefly luciferase enzyme inhibitors, primary screen, artefact control for luciferase-based inhibitor screens, biochemical, luminescence, ATPLite; AID 1006, 2008; inhibition, % at 10 µM; hit rate 1.5% among 200,000; 10 min; Luciferin 4-monooxygenase (Photinus pyralis), P08659;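 active = inhibition above about 50% when tested at 10 µM, limit read from the data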
Target sequence (P08659 whole entry, looked up): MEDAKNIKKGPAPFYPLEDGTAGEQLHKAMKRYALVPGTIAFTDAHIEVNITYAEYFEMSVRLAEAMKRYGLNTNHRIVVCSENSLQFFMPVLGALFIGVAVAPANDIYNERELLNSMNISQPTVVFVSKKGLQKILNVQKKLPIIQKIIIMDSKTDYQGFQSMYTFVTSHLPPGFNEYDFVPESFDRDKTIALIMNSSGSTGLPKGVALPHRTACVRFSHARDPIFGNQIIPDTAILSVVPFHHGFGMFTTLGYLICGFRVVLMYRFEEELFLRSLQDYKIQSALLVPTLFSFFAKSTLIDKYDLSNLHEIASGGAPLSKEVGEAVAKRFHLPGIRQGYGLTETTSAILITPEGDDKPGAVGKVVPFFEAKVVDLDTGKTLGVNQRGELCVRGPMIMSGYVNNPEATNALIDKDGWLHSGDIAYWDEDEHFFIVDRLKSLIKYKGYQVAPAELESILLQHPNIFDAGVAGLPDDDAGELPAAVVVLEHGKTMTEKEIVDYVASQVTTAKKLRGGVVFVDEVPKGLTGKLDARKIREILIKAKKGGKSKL
NF-kB neuron act – activators of NF-kB expression in neurons, primary screen, cell-based, HTS | human neuronal cells, NF-kB reporter expression; stronger effect = higher value | fold change at 12.5 µM | hit rate 1.6% among 190,000 | AID 1239, 2008; in the data active = fold change above about 3.3
FLuc act counter – FLuc activators, initial screening, artefact control for FLuc-dependent activation tests, biochemical, ATPlite luminescence; Luciferin 4-monooxygenase (Photinus pyralis), P08659; ATPlite luciferase biochemical, 10 min; 0 = ATP-free wells, 1 = DMSO control; activation factor at 10 µM; 200,000 tested, under 10 active;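 active = luciferase activation factor, scaled between plate controls, of at least 2 with compound at 10 µM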
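Material: Luciferase/luciferin reagent mix | Doses: Test compounds dosed from 2 mM stocks in 100% DMSO | Timing: 10 min incubation after luciferase reagent addition, room temperature | Measured by: Luminescence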
STAT1 act – STAT1 signaling activators, primary screen, cell-based, HTS, luciferase reporter. NIH 3T3 STAT1-luciferase reporter, IFN-gamma, luminescence; 100% = IFN-gamma alone, no compound. activation (% of control), % at 5.5 µM. hit rate 2.6% among 200,000;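 active = activation above the screen-wide mean activation plus 3 SD, cut at about 130% in these data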;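 note: raw ratio to IFN-gamma control signal so 100% means no change and 0% no light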
APP 5'UTR act – activators of APP 5'UTR luciferase reporter, primary screen, SH-SY5Y cells. SH-SY5Y APP 5'UTR luciferase reporter, luminescence; zero percent = DMSO vehicle wells. activation, % at 2 µM. hit rate 1% among 190,000. AID 1276, 2008;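 active = activation above a set limit, based on mean plus 3 SD of controls, cut at about 140% in these data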
* marks the source's active call; other numbers are inactive results.

SMILES | FLuc inh counter | NF-kB neuron act | FLuc act counter | STAT1 act | APP 5'UTR act
C/C(=N\NC(=O)CC1N=C(Cc2ccccc2)NNC1=O)c1ccc(Cl)cc1Cl (stereo unspecified) | -3 | 0.79 | 1 | 97 | -16
CCOc1ccc(CCNC(=O)COC(=O)/C=C/c2ccc(OCC#N)c(OC)c2)cc1OCC | -7 | 1.2 | 1.1 | 102 | 7
O=c1c2ccccc2nnn1CSc1nnc2sc3ccccc3n12 | 58* | 2.8 | 0.4 | 123 | 90
Cc1cc(C(=O)N/N=C/c2c[nH]c3ccccc23)c(C)o1 | 12 | 1.4 | 0.9 | 109 | 35
Cc1cc(/C=N\NC(=O)c2cccs2)c(C)n1-c1ccc2ncccc2c1 | 32 | 1 | 0.7 | 130* | 63
Clc1ccc(Sc2cnc3ccccc3n2)cc1 | -4 | 2.8 | 1 | 114 | 12
O=C(CNCCc1ccccc1)N1CCc2ccccc2C1 | -6 | 1.6 | 1.1 | 104 | -8
O=C(Nc1nc(-c2cccs2)cs1)c1ccc(Cl)cc1 | -1 | 1.6 | 1 | 119 | 19
O=C(Nc1nc2ccc([N+](=O)[O-])cc2s1)C1CCCO1 (stereo unspecified) | 6 | 2.2 | 0.9 | 136* | 62
CC(C)NC(=O)CCc1nnc(Cc2cccc(C(F)(F)F)c2)o1 | -3 | 2.5 | 1 | 140* | 40
Cc1ccc(N=Nc2c(C)[nH]n(C(N)=S)c2=O)cc1C | 33 | 4.8* | 0.7 | 113 | 96
C=C(C)Cn1c(SCC(=O)N/N=C/c2cccc(O)c2)nc2ccccc2c1=O | -6 | 0.73 | 1.1 | 93 | 2
O=C(CCCOc1ccc(Cl)cc1)N1CCOCC1 | -7 | 1.2 | 1.1 | 104 | 17
CCOc1ccccc1NC(=O)COC(=O)c1cc(C(=O)OC)cc([N+](=O)[O-])c1 | -8 | 0.85 | 1.1 | 99 | -1
Cn1c(/N=C/c2c[nH]c3ccccc23)nc2ccccc21 | 88* | 2.5 | 0.1 | 103 | -14
COc1ccc(Nc2nnc(SCC(=O)Nc3ccc4[nH]c(=O)[nH]c4c3)s2)cc1 | 24 | 1.1 | 0.8 | 94 | -9
COc1ccc(-c2cc(-c3ccccc3O)[nH]n2)cc1 | 29 | 7.1* | 0.7 | 106 | 192*
Cc1ccc(Cl)cc1NC(=S)N(CCCN1CCN(C)CC1)Cc1ccco1 | -6 | 1.3 | 1.1 | 99 | 0
CSc1nc(Cc2ccccc2)cc(=O)[nH]1 | -6 | 1.1 | 1.1 | 104 | 5
CCOC(=O)CNC(=O)CSc1nnc(SCC(=O)NCC(=O)OCC)s1 | 2 | 0.95 | 1 | 102 | 4
c1ccc(CNc2nc3ccccc3[nH]2)cc1 | 64* | 1.3 | 0.4 | 106 | 37
COc1ccc(OCC(=O)Nc2cccc(C(=O)Nc3ccccc3C(=O)O)c2)cc1 | 6 | 1.1 | 0.9 | 103 | -2
Cc1ccc(/C=N/Nc2nnc(Cl)c3ccccc23)cc1 | 94* | 9.3* | 0.1 | 131* | 159*
O=C(O)CC(NC(=O)COc1ccccc1)c1cccc([N+](=O)[O-])c1 (stereo unspecified) | -2 | 1.1 | 1 | 103 | 14
COc1ccc(-c2noc(COc3ccc4c(c3)OCO4)n2)cc1 | -1 | 1.3 | 1 | 105 | -11
SMILES | FLuc inh counter | NF-kB neuron act | FLuc act counter | STAT1 act | APP 5'UTR act
Cc1ccc(OC(C)C(=O)N=Nc2c(O)[nH]c3ccc([N+](=O)[O-])cc23)cc1 (stereo unspecified) | -1 | 1.2 | 1 | 99 | -8
Oc1ccc(Nc2nc(N3CCCC3)c3ccccc3n2)cc1 | -7 | 0.47 | 1.1 | 115 | -8
Cc1cccc2nc(COc3ccc(Cl)c4cccnc34)cn12 | 38 | 1.4 | 0.6 | 129* | 38
CS(=O)(=O)c1nc(S(=O)(=O)c2ccc(Cl)cc2)c(NCc2ccccn2)s1 | -4 | 1.1 | 1 | 89 | 11
CN(C(=O)c1ccco1)c1nc2c(s1)CCCC2 | 77* | 4.1* | 0.2 | 130* | 162*
O=C(Nc1nsc(-c2ccccc2)n1)c1cccs1 | 79* | 4.2* | 0.2 | 148* | 149*
Cn1c(NCc2c[nH]c3ccccc23)nc2ccccc21 | 26 | 3.3* | 0.7 | 139* | 113
CC(CN1CCOCC1)OC(=O)c1ccc2c(c1)OCCO2 (stereo unspecified) | 2 | 2 | 1 | 138* | 33
CNc1nc(C)c(C(=O)OCC(=O)OC)s1 | 1 | 1.3 | 1 | 110 | -8
C=CCSc1n[nH]c(-c2ccc(OCCCC)cc2)n1 | -3 | 2 | 1 | 127 | 47
O=C(CNC(=O)c1cccs1)OCC(=O)c1ccc(Cl)cc1 | -2 | 1 | 1 | 104 | -17
Cc1ccc(/C=C/c2nnc(-c3ccc(C)cc3)o2)cc1 | 2 | 1.7 | 1 | 102 | 3
N=c1sccn1CC(=O)NC(c1ccccc1)c1ccccc1 | -8 | 1 | 1.1 | 107 | 7
COc1cc(C(=O)Oc2ccccc2/C=N/NC(=O)c2ccc(Cl)cc2)cc(OC)c1OC | 6 | 1.7 | 0.9 | 131* | -40
Cc1cc(C(=O)Cn2nnc3ccccc3c2=O)c(C)n1-c1c(C)n(C)n(-c2ccccc2)c1=O | -8 | 0.94 | 1.1 | 101 | 1
Cc1ccc2nc(NC(=O)c3cccs3)sc2c1 | 73* | 11* | 0.3 | 129* | 163*
CCC(=O)Nc1ccc(-c2cc3ccccc3oc2=O)cc1 | 18 | 2.6 | 0.8 | 143* | -17
CCOc1ccccc1C(=O)NC(C(=O)Nc1cccc(S(N)(=O)=O)c1)C(C)C (stereo unspecified) | -1 | 1 | 1 | 92 | 6
CCC1C(=O)n2nc(-c3ccccc3)cc2N=C1C (stereo unspecified) | 41 | 2.3 | 0.6 | 138* | 95
O=C(O/N=C1/CCSc2ccccc21)c1ccc(F)cc1 | 88* | 1.2 | 0.1 | 104 | 2
CCN(CC)c1ccc(C=Nc2ccccc2)c(O)c1 | 42 | 1.2 | 0.6 | 102 | -4
COCCN1C(=O)c2cc(C(=O)Nc3ccc(OC)c(OC)c3)ccc2C1Nc1ccc(OC)c(OC)c1 (stereo unspecified) | -7 | 1 | 1.1 | 99 | -5
COc1ccc(-c2csc(N3CCC(c4ccccc4)C3)n2)cc1 (stereo unspecified) | 9 | 1.9 | 0.9 | 104 | 0
Cc1ccc(C(=O)NCc2ccccn2)cc1Cl | -5 | 1.5 | 1 | 119 | 5
CCOCC(=O)Nc1nc2ccc(C)cc2s1 | 23 | 3.4* | 0.8 | 124 | 96
SMILES | FLuc inh counter | NF-kB neuron act | FLuc act counter | STAT1 act | APP 5'UTR act
CC(C)(C)CC(=O)Nc1cccc(-c2cn3cccnc3n2)c1 | 61* | 2.2 | 0.4 | 121 | 54
O=C1NC(c2ccccn2)Nc2sc3c(c21)CCC3 (stereo unspecified) | 4 | 5* | 1 | 117 | 37
COc1ccc(NC2=Nc3cccc4cccc2c34)cc1OC | -2 | 1.1 | 1 | 106 | -11
c1ccc(-c2nc(-c3ccccn3)no2)cc1 | 90* | 1.8 | 0.1 | 47 | 64
COc1ccc(-c2nnc(SCC(=O)c3cccs3)o2)cc1 | 20 | 3.7* | 0.8 | 134* | 72
Cc1nonc1CN(C)C(=O)CC1C(=O)NCCN1Cc1cccc(C(F)(F)F)c1 (stereo unspecified) | -4 | 1.2 | 1 | 102 | 2
